Reference: ChEMBL document CHEMBL1629418, “Spiroimidazolidinone NPC1L1 inhibitors. Part 2: structure-activity studies and in vivo efficacy” (Bioorg Med Chem Lett, 2010)

How the values were obtained:
[1] = biological target: T1, NPC1-like intracellular cholesterol transporter 1 (Homo sapiens, UniProt Q9UHC9); assay: Displacement of [35S](2S,3S,4S,5R,6S)-6-(4-((2S,3R)-3-((S)-3-(4-fluorophenyl)-3-hydroxypropyl)-1-(4-(3-(methylsulfonamido)prop-1-ynyl)phenyl)-4-oxoazetidin-2-yl)phenoxy)-3,4,5-trihydroxytetrahydro-2H-pyran-2-carboxylic acid from human NCP1L1 expressed in HEK 293; assay type: cell-based, HEK293
T1 sequence (Q9UHC9 whole entry): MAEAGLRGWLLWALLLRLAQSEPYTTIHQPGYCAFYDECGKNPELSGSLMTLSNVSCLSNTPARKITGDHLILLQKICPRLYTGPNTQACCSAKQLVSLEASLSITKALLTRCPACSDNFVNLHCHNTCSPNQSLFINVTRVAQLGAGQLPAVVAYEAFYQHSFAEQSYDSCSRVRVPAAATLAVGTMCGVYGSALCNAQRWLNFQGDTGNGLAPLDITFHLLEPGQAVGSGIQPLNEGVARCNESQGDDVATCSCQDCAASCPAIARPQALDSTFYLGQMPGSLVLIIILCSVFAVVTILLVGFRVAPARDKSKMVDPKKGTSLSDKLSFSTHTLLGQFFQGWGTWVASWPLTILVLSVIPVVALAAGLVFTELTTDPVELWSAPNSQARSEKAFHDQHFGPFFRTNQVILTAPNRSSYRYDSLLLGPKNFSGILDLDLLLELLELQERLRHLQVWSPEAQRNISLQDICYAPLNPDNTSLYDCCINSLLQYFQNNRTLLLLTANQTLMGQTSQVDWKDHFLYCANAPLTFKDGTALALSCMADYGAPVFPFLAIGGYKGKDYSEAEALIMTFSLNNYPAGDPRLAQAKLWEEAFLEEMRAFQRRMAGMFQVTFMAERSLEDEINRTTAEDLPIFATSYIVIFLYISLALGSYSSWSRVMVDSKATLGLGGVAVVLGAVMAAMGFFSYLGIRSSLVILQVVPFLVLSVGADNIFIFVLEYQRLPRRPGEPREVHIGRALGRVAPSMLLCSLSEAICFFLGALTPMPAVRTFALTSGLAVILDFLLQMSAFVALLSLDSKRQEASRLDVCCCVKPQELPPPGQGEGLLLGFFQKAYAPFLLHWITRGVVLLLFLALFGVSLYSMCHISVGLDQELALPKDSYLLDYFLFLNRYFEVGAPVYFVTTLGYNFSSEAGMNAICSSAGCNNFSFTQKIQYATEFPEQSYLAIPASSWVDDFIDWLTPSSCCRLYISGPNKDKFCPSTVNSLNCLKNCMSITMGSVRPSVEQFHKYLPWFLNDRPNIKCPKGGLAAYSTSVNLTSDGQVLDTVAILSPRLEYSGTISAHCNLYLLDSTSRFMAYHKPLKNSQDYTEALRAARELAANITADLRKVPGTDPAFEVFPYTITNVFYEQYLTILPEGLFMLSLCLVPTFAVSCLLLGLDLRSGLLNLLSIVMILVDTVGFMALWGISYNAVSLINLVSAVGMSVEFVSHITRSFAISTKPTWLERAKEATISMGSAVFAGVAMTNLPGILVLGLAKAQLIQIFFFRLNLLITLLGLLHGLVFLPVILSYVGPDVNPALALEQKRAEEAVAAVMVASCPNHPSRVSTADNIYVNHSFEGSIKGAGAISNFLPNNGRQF

Mus musculus [2] = assay: Inhibition of cholesterol-absorption in mouse plasma at 100 mg/kg, po; assay type: functional
Summary of the method: (§1)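 Male C57BL/6 mice received compound orally as a suspension in 0.2 mL of 0.25% methocel. After 30 min, mice were given 0.2 mL oral [3H]cholesterol in IntraLipid. Mice were euthanized at 1.5 h or 5 h. Plasma [3H]cholesterol was counted from cardiac-puncture blood; liver was saponified for [3H]cholesterol. Six data points per dose were averaged; % inhibition reported.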

[3] = biological target: NPC1-like intracellular cholesterol transporter 1 (Mus musculus) (UniProt Q6T3U4); assay: Displacement of [35S](2S,3S,4S,5R,6S)-6-(4-((2S,3R)-3-((S)-3-(4-fluorophenyl)-3-hydroxypropyl)-1-(4-(3-(methylsulfonamido)prop-1-ynyl)phenyl)-4-oxoazetidin-2-yl)phenoxy)-3,4,5-trihydroxytetrahydro-2H-pyran-2-carboxylic acid from mouse NCP1L1 expressed in mouse brush border membrane; assay type: cell membranes
Mus musculus [4] = assay: Inhibition of cholesterol-absorption in mouse plasma at 10 mg/kg, po; assay type: functional; summary of the method: as §1
Mus musculus [5] = assay: Inhibition of cholesterol-absorption in mouse plasma at 30 mg/kg, po; assay type: functional; summary of the method: as §1
Mus musculus [6] = assay: Inhibition of [3H]cholesterol absorption in C57BL/6 mouse plasma at 10 mg/kg, po after 1.5 hrs; assay type: functional; conditions: C57BL/6, Plasma; summary of the method: as §1
Mus musculus [7] = assay: Inhibition of [3H]cholesterol absorption in C57BL/6 mouse plasma at 30 mg/kg, po after 1.5 hrs; assay type: functional; conditions: C57BL/6, Plasma; summary of the method: as §1
Mus musculus [8] = assay: Inhibition of [3H]cholesterol absorption in C57BL/6 mouse plasma at 100 mg/kg, po after 1.5 hrs; assay type: functional; conditions: C57BL/6, Plasma; summary of the method: as §1
Mus musculus [9] = assay: Inhibition of [3H]cholesterol absorption in C57BL/6 mouse plasma at 100 mg/kg, po after 5 hrs; assay type: functional; conditions: C57BL/6, Plasma; summary of the method: as §1
Mus musculus [10] = assay: Inhibition of cholesterol-absorption in mouse at 10 mg/kg, po; assay type: functional; summary of the method: as §1
Mus musculus [11] = assay: Inhibition of cholesterol-absorption in mouse liver at 100 mg/kg, po; assay type: functional; summary of the method: as §1
Mus musculus [12] = assay: Inhibition of [3H]cholesterol absorption in C57BL/6 mouse plasma at 1 mg/kg, po after 1.5 hrs; assay type: functional; conditions: C57BL/6, Plasma; summary of the method: as §1
Mus musculus [13] = assay: Inhibition of [3H]cholesterol absorption in C57BL/6 mouse plasma at 1 mg/kg, po after 5 hrs; assay type: functional; conditions: C57BL/6, Plasma; summary of the method: as §1
[14] = biological target: T2, NPC1-like intracellular cholesterol transporter 1 (Homo sapiens) (UniProt Q9UHC9); assay: Binding affinity to human NPC1L1
T2 sequence (whole entry): T1 sequence (Q9UHC9 whole entry)

NPC1-like intracellular cholesterol transporter 1 (Mus musculus), sequence (Q6T3U4 21-1333 limits assumed): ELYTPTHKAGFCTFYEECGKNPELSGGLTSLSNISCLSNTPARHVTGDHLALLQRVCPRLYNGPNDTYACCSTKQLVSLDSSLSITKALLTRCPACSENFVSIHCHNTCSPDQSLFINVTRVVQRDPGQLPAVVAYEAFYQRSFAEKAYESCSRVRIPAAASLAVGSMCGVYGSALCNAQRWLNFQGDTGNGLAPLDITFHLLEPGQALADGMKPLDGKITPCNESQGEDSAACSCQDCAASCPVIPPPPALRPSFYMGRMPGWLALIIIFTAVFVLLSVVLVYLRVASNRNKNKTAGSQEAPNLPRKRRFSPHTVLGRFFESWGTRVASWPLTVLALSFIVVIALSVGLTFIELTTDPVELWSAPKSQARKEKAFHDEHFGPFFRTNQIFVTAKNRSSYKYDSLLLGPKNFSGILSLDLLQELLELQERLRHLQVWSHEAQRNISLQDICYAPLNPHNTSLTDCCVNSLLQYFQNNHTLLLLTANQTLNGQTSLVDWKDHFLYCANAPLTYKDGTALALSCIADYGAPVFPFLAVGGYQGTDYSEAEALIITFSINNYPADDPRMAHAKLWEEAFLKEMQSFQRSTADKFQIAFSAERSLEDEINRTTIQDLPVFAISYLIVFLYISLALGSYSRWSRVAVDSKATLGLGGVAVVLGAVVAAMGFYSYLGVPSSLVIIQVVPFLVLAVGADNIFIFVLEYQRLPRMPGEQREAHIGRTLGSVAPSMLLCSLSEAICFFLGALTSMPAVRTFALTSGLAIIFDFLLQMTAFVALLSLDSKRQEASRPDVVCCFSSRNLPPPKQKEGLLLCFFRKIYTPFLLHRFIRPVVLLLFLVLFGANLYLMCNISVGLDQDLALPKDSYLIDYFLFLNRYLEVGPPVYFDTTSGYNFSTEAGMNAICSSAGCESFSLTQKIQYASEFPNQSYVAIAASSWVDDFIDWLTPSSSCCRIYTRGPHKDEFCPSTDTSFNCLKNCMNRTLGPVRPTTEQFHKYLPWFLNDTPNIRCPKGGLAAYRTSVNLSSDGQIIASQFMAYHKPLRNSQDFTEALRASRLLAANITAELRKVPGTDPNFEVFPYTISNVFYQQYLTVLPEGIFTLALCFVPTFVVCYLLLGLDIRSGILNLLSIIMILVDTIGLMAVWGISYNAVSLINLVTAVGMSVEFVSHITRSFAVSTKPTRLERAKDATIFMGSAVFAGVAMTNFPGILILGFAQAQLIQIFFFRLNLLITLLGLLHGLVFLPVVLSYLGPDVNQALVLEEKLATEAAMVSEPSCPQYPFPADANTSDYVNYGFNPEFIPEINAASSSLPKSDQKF

With `CCc1nn(CC)c(C2CCN(C(=O)CN3CN(c4ccccc4)C4(CCN(C(=O)c5ccc(C(C)(C)C)cc5)CC4)C3=O)CC2)c1C` as the compound, how does the IC50 [1] read?
Its IC50 is 2.5 µM.

What about the inhibition in vivo at 100 mg/kg (Mus musculus [2]) of the same compound?
Its inhibition in vivo at 100 mg/kg is 62%.

What about the IC50 [3] of the same compound?
The IC50 was 40 µM.

What about the inhibition in vivo at 10 mg/kg (Mus musculus [4]) of the same compound?
Its inhibition in vivo at 10 mg/kg is 35%.

And the inhibition in vivo at 30 mg/kg (Mus musculus [5])?
The inhibition in vivo at 30 mg/kg was 48%.

And the inhibition in vivo at 10 mg/kg (Mus musculus [6])?
The inhibition in vivo at 10 mg/kg was 35%.

What about the inhibition in vivo at 30 mg/kg (Mus musculus [7]) of the same compound?
The inhibition in vivo at 30 mg/kg was 48%.

And the inhibition in vivo at 100 mg/kg (Mus musculus [8])?
Its inhibition in vivo at 100 mg/kg is 62%.

What about the inhibition in vivo at 100 mg/kg (Mus musculus [9]) of the same compound?
Its inhibition in vivo at 100 mg/kg is 67%.

Which IC50 [1] does the source give for `O=C(CN1CN(c2ccccc2)C2(CCN(C(=O)c3ccc(C4CCCCC4)cc3)CC2)C1=O)NCCCCO` here?
The IC50 was 1.7 µM.

What about the inhibition in vivo at 10 mg/kg (Mus musculus [10]) of the same compound?
The inhibition in vivo at 10 mg/kg was 52%.

With `O=C(CN1CN(c2ccccc2)C2(CCN(C(=O)c3ccc(C4CCCCC4)cc3)CC2)C1=O)N1CCN(C(=O)c2ccccc2)CC1` as the compound, how does the IC50 [1] read?
The IC50 was 4.8 µM.

What about the inhibition in vivo at 100 mg/kg (Mus musculus [2]) of the same compound?
The inhibition in vivo at 100 mg/kg was 52%.

And the inhibition in vivo at 100 mg/kg (Mus musculus [11])?
The inhibition in vivo at 100 mg/kg was 46%.

What about the IC50 [3] of the same compound?
The IC50 was 19 µM.

For `O=C(CN1CN(c2ccccc2)C2(CCN(C(=O)c3ccc(C4CCCCC4)cc3)CC2)C1=O)NCCCO`, which IC50 [1] is on record?
The IC50 was 14 µM.

And the inhibition in vivo at 10 mg/kg (Mus musculus [10])?
Its inhibition in vivo at 10 mg/kg is 42%.

What about the inhibition in vivo at 100 mg/kg (Mus musculus [2]) of the same compound?
Its inhibition in vivo at 100 mg/kg is 43%.

And the inhibition in vivo at 100 mg/kg (Mus musculus [11])?
The inhibition in vivo at 100 mg/kg was 70%.

With `CC(C)(C)OC(=O)NCCCCNC(=O)CN1CN(c2ccccc2)C2(CCN(C(=O)c3ccc(C(C)(C)C)cc3)CC2)C1=O` as the compound, how does the inhibition in vivo at 10 mg/kg (Mus musculus [10]) read?
Its inhibition in vivo at 10 mg/kg is 7%.

What does the source list for `CC(C)(C)OC(=O)N1CCN(C(=O)CN2CN(c3ccccc3)C3(CCN(C(=O)c4ccc(C5CCCCC5)cc4)CC3)C2=O)CC1`?
IC50 [1]: 3.5 µM; inhibition in vivo at 100 mg/kg (Mus musculus [2]): 4.5%; inhibition in vivo at 100 mg/kg (Mus musculus [11]): 58%; IC50 [3]: 49 µM

`COC(=O)CCNC(=O)CN1CN(c2ccccc2)C2(CCN(C(=O)c3ccc(C(C)(C)C)cc3)CC2)C1=O` was tested. Which inhibition in vivo at 10 mg/kg (Mus musculus [10]) did it give?
Its inhibition in vivo at 10 mg/kg is 44%.

What does the source list for `O=C1[C@H](CC[C@H](O)c2ccc(F)cc2)[C@@H](c2ccc(O)cc2)N1c1ccc(F)cc1` [EZETIMIBE]?
inhibition in vivo at 1 mg/kg (Mus musculus [12]): 7%; inhibition in vivo at 1 mg/kg (Mus musculus [13]): 90%

`COC(=O)CCCNC(=O)CN1CN(c2ccccc2)C2(CCN(C(=O)c3ccc(C(C)(C)C)cc3)CC2)C1=O` was tested. Which inhibition in vivo at 10 mg/kg (Mus musculus [10]) did it give?
The inhibition in vivo at 10 mg/kg was 35%.

Which Activity [14] does the source give for `CC(C)(C)c1ccc(C(=O)N2CCC3(CC2)C(=O)N(CC(=O)N2CCCCC2)CN3c2ccccc2)cc1` here?
Its Activity is 2.5 µM.

What does the source list for `CC(C)(C)OC(=O)N1CCN(C(=O)CN2CN(c3ccccc3)C3(CCN(C(=O)c4ccc(C(C)(C)C)cc4)CC3)C2=O)CC1`?
IC50 [1]: 1 µM; IC50 [3]: 49 µM

With `CS(=O)(=O)NCCCNC(=O)CN1CN(c2ccccc2)C2(CCN(C(=O)c3ccc(C4CCCCC4)cc3)CC2)C1=O` as the compound, how does the IC50 [1] read?
Its IC50 is 2.5 µM.

And the inhibition in vivo at 10 mg/kg (Mus musculus [10])?
The inhibition in vivo at 10 mg/kg was 42%.

And the inhibition in vivo at 100 mg/kg (Mus musculus [2])?
The inhibition in vivo at 100 mg/kg was under 5%.

And the inhibition in vivo at 100 mg/kg (Mus musculus [11])?
Its inhibition in vivo at 100 mg/kg is under 5%.

How did the IC50 [1] turn out when `CC(C)(C)OC(=O)NCCCCNC(=O)CN1CN(c2ccccc2)C2(CCN(C(=O)c3ccc(C4CCCCC4)cc3)CC2)C1=O` was run?
The IC50 was 5.5 µM.

For `CC(C)(C)c1ccc(C(=O)N2CCC3(CC2)C(=O)N(CC(=O)NCCCO)CN3c2ccccc2)cc1`, which IC50 [1] is on record?
Its IC50 is 23.6 µM.

Which IC50 [1] does the source give for `CCn1nc(Cc2ccccc2)cc1C1CCN(C(=O)CN2CN(c3ccccc3)C3(CCN(C(=O)c4ccc(C(C)(C)C)cc4)CC3)C2=O)CC1` here?
Its IC50 is 6.4 µM.

Which IC50 [1] does the source give for `O=C(CN1CN(c2ccccc2)C2(CCN(C(=O)c3ccc(C4CCCCC4)cc3)CC2)C1=O)N1CCC(CO)CC1` here?
The IC50 was 1.1 µM.

For `CC(C)(C)OC(=O)NCNC(=O)CN1CN(c2ccccc2)C2(CCN(C(=O)c3ccc(C(C)(C)C)cc3)CC2)C1=O`, which IC50 [1] is on record?
Its IC50 is 59 µM.

Which IC50 [1] does the source give for `CCOC(=O)C1CCN(C(=O)CN2CN(c3ccccc3)C3(CCN(C(=O)c4ccc(C5CCCCC5)cc4)CC3)C2=O)CC1` here?
Its IC50 is 0.9 µM.

With `NCCCNC(=O)CN1CN(c2ccccc2)C2(CCN(C(=O)c3ccc(C4CCCCC4)cc3)CC2)C1=O` as the compound, how does the IC50 [1] read?
The IC50 was 3.1 µM.
